# Source: PubChem BioAssay
# Only some compounds are listed: those with a hit (about 2% of all), similar ones and a draw of the others.
# PfM18AAP inh = blocks P. falciparum M18 aspartyl aminopeptidase; inhibition, % at 7.35 µM; actives 1.2% (n = 290,000); recombinant PfM18AAP, H-Glu-NHMec fluorogenic cleavage;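 active means inhibition above the campaign mean inhibition over all tested compounds plus 3 SD, cut at about 28% in these data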;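 further: 0% = plate median of test compound wells and 100% = 2 mM ZnCl2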
# zVAD death inh = L929 zVAD cell death inhibition | AID 1377 | actives 0.38% (n = 220,000) | viability rescue, % at 10 µM | L929 zVAD necroptosis rescue, ATP luminescence, 24 h; with zVAD 60 µM;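 active means activation, scaled between plate controls, above about 75%, limit read from the data; inactive means activation under that limit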;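 further: 0% = zVAD with DMSO and 100% = DMSO alone without zVAD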
# Hep lipid drop = hepatic lipid droplet formation modulation | actives 0.4% (n = 240,000) | AML12 mouse hepatocytes, oleate lipid droplets, BODIPY imaging | inhibition, % at 6.5 µM;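 active means lipid droplet intensity inhibited by at least 50%, with more than 500 cells counted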
#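 Assay system: AML12 hepatocytes (mouse); Probe or stimulus: oleic acid at 100 µM to induce lipid droplet formation; Dosing: compound at 6.5 µM only; Schedule: compound with oleate, overnight; Detection: fluorescence imaging, 20x objective, two fields per well; Measure: % inhibition of lipid droplet signal.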
# Tb hexokinase = blocks Trypanosoma brucei hexokinase 1 activity; recombinant TbHK1, G6PDH-coupled NADH A340; inhibition, % at 10 µM; actives 0.11% (n = 220,000);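 active means inhibition of 50% or more in the single-dose primary screen; inactive means inhibition below 50%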
# RBBP9 inh = human RBBP9 hydrolase inhibition. recombinant RBBP9, FP-Rh probe fluorescence polarization. actives 0.2% (n = 220,000). inhibition, % at 7.94 µM;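 active means inhibition above the campaign mean of all tested compounds plus 3 SD, cut at about 14% in these data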;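 further: plate controls were DMSO wells with RBBP9 for no effect and wells lacking RBBP9 protein for full effect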
# Target sequence (O75884 whole entry, looked up): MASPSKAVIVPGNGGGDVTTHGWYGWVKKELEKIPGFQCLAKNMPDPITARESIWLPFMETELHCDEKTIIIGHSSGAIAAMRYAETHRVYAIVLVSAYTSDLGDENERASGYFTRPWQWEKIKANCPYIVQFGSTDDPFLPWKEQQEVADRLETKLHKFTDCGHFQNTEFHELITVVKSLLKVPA
#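 Test system – recombinant human RBBP9 · Input – RBBP9 2.5 µM in dispensing solution, pre-mixing · Medium – Tris buffer pH 8.0, NaCl, Pluronic · Schedule – preincubation 30 min plus labeling 45 min at 25 °C · Measured by – fluorescence polarization · Measure – % inhibition · Controls – DMSO and no-protein wells · Replicates – one well per compound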
# TNF necrop inh = TNF-alpha cell death inhibition in Jurkat FADD-/- cells; Jurkat FADD-/- TNF necroptosis rescue, ATP luminescence, 24 h; 0 = TNF only, 100 = no-TNF cells; activation (protection from cell death), % at 10 µM; actives 0.068% (n = 220,000); AID 463075;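 active means activation, meaning protection from cell death, of at least 50% relative to plate controls; inactive means activation below 50%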;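 further: necroptosis triggered by 40 ng/mL TNF-alpha added together with compound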
# zVAD death conf = confirmed blocker of zVAD induced death in L929 cells. activation (protection from necroptosis), % at 10 µM. shares compounds with zVAD death inh. actives 16% (n = 760). L929 zVAD-induced necroptosis rescue, ATP luminescence, 24 h. AID 463117;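 active means mean protection from necroptosis of at least 50% over duplicate tests; inactive means mean protection below 50%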;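 further: 0% = cells with zVAD alone and 100% = vehicle cells without zVAD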
# * hit, by the source's call; nt = no result shown; ! = repeats disagree.
SMILES,PfM18AAP inh,zVAD death inh,Hep lipid drop,Tb hexokinase,RBBP9 inh,TNF necrop inh,zVAD death conf
COc1ccc(C(=O)OCC(=O)NC(=O)NC2CCCC2)c(O)c1,-5,77*,-8,9,-5,1,10
CCCN1CCN(C(=O)C2CCN(S(=O)(=O)c3c(C)noc3/C=C/c3ccc(C)cc3)CC2)CC1,10,nt,-38,nt,nt,nt,nt
Cc1cc(NCCCN2CCOCC2)n2ncc(-c3ccc(Cl)cc3)c2n1,-6,84*,nt,-38,0,-1,1
CC(C)C(=O)NNc1nc2ccccc2s1,11,0,-19,5,-9,-3,nt
Brc1csc(/C=N/Nc2nc3ccccc3s2)c1,-5,76*,24,-10,8,7,2
O=C(c1ccc(F)cc1)n1ccc(-c2cnc(-c3ccccc3)s2)n1,2,83*,8,-30,-1,6,0
CC(C)NC(=O)C(c1ccc(F)cc1)N(Cc1ccco1)C(=O)CCC(=O)Nc1ccccn1 (stereo unspecified),0,nt,-22,nt,nt,nt,nt
O=C(CCl)N1c2ccccc2OCC1c1ccccc1 (stereo unspecified),-4,90*,-1,-1,-7,-15,3
C=C1C(=O)O[C@@H]2[C@H]1[C@@H](OC(=O)/C(C)=C/C)C/C(C)=C\C(=O)/C=C(\C)[C@@H]2O,nt,84*,-2,-8,nt,2,5
COc1cc(/C=N/Nc2nc3ccccc3[nH]2)cc(Br)c1OCC(=O)N(C)C,7,75*,2,-33,-5,64*,60*
Oc1ccc(-c2csc(Nc3ncccn3)n2)cc1,-16,78*,3,-6,1,16,75*
O=C(CNc1cccc(S(=O)(=O)N2CCOCC2)c1)Nc1ccccc1F,0,nt,-3,nt,nt,nt,nt
C(=N\Nc1ccccn1)/c1c[nH]c2ccccc12,21,92*,-2,-47,0,15,55*
Cc1[nH]c(C)c(S(=O)(=O)N2CCN(c3ccccc3)CC2)c1C(=O)N1CCCCC1,-14,nt,-3,nt,nt,nt,nt
C(=N\Nc1ncnc2nc[nH]c12)/c1cccs1,-1,77*,0,-60,-5,-3,40
Cc1ccc(NC(=O)C(=Cc2ccc(C(=O)O)cc2)C(=O)Nc2ccc(C)cc2C)c(C)c1,0,85*,34,-1,-9,-1,40
O=C(Nc1nccs1)c1ccc(S(=O)(=O)NCC2CCCCC2)cc1,-3,123*,nt,1,-9,-5,52*
Cc1ccc2c(c1)C(C)CC(C)(C)N2C(=O)NC1CCCCC1 (stereo unspecified),0,88*,nt,1,-3,7,82*
Cc1csc(NC(=O)CSc2nsc(SCC(=O)Nc3nc(C)cs3)c2C#N)n1,22,76*,nt,3,-5,-7,53*
C(=N\Nc1nc(Nc2ccccc2)nc(N2CCOCC2)n1)/c1c[nH]c2ccccc12,5,1,nt,-21,0,-7,nt
O=C(NCSc1ccncn1)c1ccccc1,2,0,nt,28,-1,-1,nt
O=C(Cc1ccccc1)Nc1nc2ccccc2s1,3,1,-20,9,-6,12,nt
CC(C)(C)c1cc(NCc2ccccn2)n2ncc(-c3ccc(Cl)cc3)c2n1,-16,77*,14,-34,9,4,1
Cc1nc(-c2ccccc2)sc1-c1ccnn1C,-7,1,6,-14,-7,-1,nt
CN(C)CCN1C(=O)C(=O)/C(=C(/O)c2ccc(S(=O)(=O)N3CCOCC3)cc2)C1c1ccc(F)cc1 (stereo unspecified),-4,nt,-12,nt,nt,nt,nt
SMILES,PfM18AAP inh,zVAD death inh,Hep lipid drop,Tb hexokinase,RBBP9 inh,TNF necrop inh,zVAD death conf
CCN(C(=O)C1CCN(S(=O)(=O)c2ccc3c(c2)oc(=O)n3C)CC1)c1cccc(C)c1,3,0,nt,-8,-1,0,nt
CCOc1ccccc1/C=N/Nc1ccc(Cl)nn1,7,nt,nt,nt,nt,nt,nt
O=C(Nc1ccccc1C(F)(F)F)c1c(F)cccc1Cl,-5,1,-16,-9,-3,0,nt
CC(=O)c1ccc(OCCCC(=O)Nc2ccc(C)c(S(=O)(=O)N(C)C)c2)cc1,3,1,8,31,2,1,nt
S=C(c1ccc(Cl)cc1)N1CCN(Cc2ccccc2)CC1,-10,1,0,-7,-2,2,nt
CCCN1C(=O)/C(=C/c2ccc(C)s2)NC1=S,-1,92*,-19,4,7,30,87*
COc1ccc2sc(NC(=O)CC(C)C)nc2c1,1,77*,nt,-5,-9,4,7
Cc1cc(C(=O)COC(=O)c2ccc(O)cc2)c(C)n1Cc1ccco1,1,75*,10,-5,-4,-2,2
Cc1ccc2c(c1)N(C(=O)NC1CCCCC1)C(C)(C)CC2C (stereo unspecified),2,82*,7,-9,0,16,81*
COc1ccc2c(c1)CC/C(=C\Nc1ccc3c(c1)OCO3)C2=O,-30,0,1,8,6,-3,nt
CCC(=O)Nc1ccc(C(=O)NNC(=O)COc2cc(C)ccc2C)cc1,3,85*,-8,-2,0,1,45
CC1Cc2cc(/C(O)=C3/C(=O)C(=O)N(CCCN4CCOCC4)C3c3ccc(C(C)C)cc3)ccc2O1 (stereo unspecified),-6,nt,9,nt,nt,nt,nt
O=C(CSc1nc2ccccc2nc1N1CCCC1)Nc1ccc(Cl)cc1,-4,nt,8,nt,nt,nt,nt
COc1cc(/C=N/Nc2nc3ccccc3s2)cc([N+](=O)[O-])c1O,19,76*,-10,-92,-13,25,1
O=C(NC(=S)NNC(=O)c1ccccc1O)c1cccnc1,5,4,3,-3,-4,-1,nt
Cc1cccc(N=c2oc3cc(O)ccc3cc2C(N)=O)c1,11,83*,nt,-8,-7,-4,20
Cc1ccc2cc3c(nc2c1)OCC3,4,1,-1,-1,0,0,nt
COc1cc2oc(-c3ccc(O)cc3)cc(=O)c2c(O)c1OC,nt,78*,2,-53,nt,-11,42
O=C(Nc1ccc(Cl)cc1)N1N=CCC1c1ccccc1 (stereo unspecified),-5,79*,-22,9,-11,92*,25
O=C(NC(=S)NCCOCc1ccc(Cl)cc1)c1cccnc1,-14,-1,2,6,-7,-1,nt
COC(=O)C(Cc1ccccc1)OS(N)(=O)=O (stereo unspecified),1,nt,2,nt,nt,nt,nt
CCOc1ccc(/C=C/C(=O)c2cc(Br)ccc(=O)c2O)cc1,28,0,-44,-19,-8,-1,nt
